Published values pooled from the literature.
Protocols differ between the studies behind these lines.
Method: competition with immobilised ligand
RPS6KA2 C-terminal kinase domain: Ribosomal protein S6 kinase alpha-2, C-terminal kinase domain (RPS6KA2, Homo sapiens, UniProt Q15349)
RPS6KA2 N-terminal kinase domain: Ribosomal protein S6 kinase alpha-2, N-terminal kinase domain (RPS6KA2, Homo sapiens, UniProt Q15349)

Compound	target	assay	setting	remaining binding [%]
C[C@@H](c1ccc(-n2cnc3c(N)ncnc32)cc1)N1CCc2nn(C)c(Cc3ccccc3)c2C1=O	RPS6KA2 C-terminal kinase domain	binding	0.1 µM	78
O=C(NCC1CCOCC1)c1n[nH]cc1NC(=O)c1c(F)cccc1F	RPS6KA2 N-terminal kinase domain	binding	1 µM	100
FC(F)(F)Oc1cccc(-c2cnc3ccc(-c4ccncc4)nn23)c1	RPS6KA2 N-terminal kinase domain	binding	5 µM	79
c1cnn2ncc(-c3ccnc(N4CCC45COC5)n3)c2c1	RPS6KA2 C-terminal kinase domain	binding	1 µM	85
C[C@@H](c1cccc(C#N)c1)n1cc(Cl)cc(C(N)=O)c1=N	RPS6KA2 C-terminal kinase domain	cell-free assay	1 µM	100
O=C(c1ccc(Nc2nccc(-c3cc4ccccc4s3)n2)cc1)N1CCC(N2CCCC2)CC1	RPS6KA2 C-terminal kinase domain	binding	1 µM	74
C=CC(=O)N1CCC(C(=O)NCC(=O)N2CCN(c3nc(-c4cnc(N)nc4C(F)F)nc(N4CCOCC4)n3)CC2)CC1	RPS6KA2 N-terminal kinase domain	binding	1 µM	82
O=C(c1ccc(Nc2ncc(Cl)c(-c3cc4ccccc4s3)n2)cc1)N1CCC(N2CCCC2)CC1	RPS6KA2 C-terminal kinase domain	binding	1 µM	100
CN(CCCC(F)(F)F)c1nccc(-c2cnn3ncccc23)n1	RPS6KA2 C-terminal kinase domain	binding	1 µM	100
O=C(c1ccc(Nc2ncc(Cl)c(-c3ccc(Cl)s3)n2)cc1)N1CCC(N2CCCC2)CC1	RPS6KA2 N-terminal kinase domain	binding	1 µM	100
O=C(Nc1c[nH]nc1C(=O)NC1CCNCC1)c1cc(F)cc(F)c1	RPS6KA2 C-terminal kinase domain	binding	1 µM	100
CO[C@H]1CC[C@H](CNc2ccc(S(=O)(=O)NC(=O)c3ccc(N4CCN(CC5=C(c6ccc(Cl)cc6)CC(C)(C)CC5)CC4)cc3Oc3cnc4[nH]ccc4c3)cc2[N+](=O)[O-])CC1	RPS6KA2 N-terminal kinase domain	cell-free assay	1 µM	97
CN(C)c1nccc(-c2cnc3ncccn23)n1	RPS6KA2 C-terminal kinase domain	binding	1 µM	91
CCN1CCN(Cc2ccc(C(=O)Nc3ccc(C)c(Oc4ccc5c(c4)CC(=O)N5)c3)cc2C(F)(F)F)CC1	RPS6KA2 N-terminal kinase domain	binding	1 µM	100
CCS(=O)(=O)c1cc2cc(C[C@](O)(CC(C)(C)c3ccc(F)cc3C(N)=O)C(F)(F)F)[nH]c2cn1	RPS6KA2 C-terminal kinase domain	cell-free assay	1 µM	81
COc1cc(C(=O)N2CCC(N3CCN(C)CC3)CC2)ccc1Nc1ncc2c(n1)N(C)c1ccccc1C(=O)N2C	RPS6KA2 C-terminal kinase domain	binding	10 µM	7.5
COc1ncc2cc3ccccc3nc2c1C#N	RPS6KA2 N-terminal kinase domain	cell-free assay	5 µM	91

Compound	target	assay	setting	remaining binding [%]
c1cncc(-c2cccc(Nc3nccc(NC4CCCCC4)n3)c2)c1	RPS6KA2 C-terminal kinase domain	binding	10 µM	100
CC1CCCN1c1nccc(-c2cnn3ncccc23)n1 (stereo not shown)	RPS6KA2 N-terminal kinase domain	binding	1 µM	100
Nc1ncc2c(n1)-c1c([nH]c3ccc(C#CC4CC4)cc13)CCCC2	RPS6KA2 N-terminal kinase domain	binding	1 µM	91
Cc1cnc(Nc2ccc(C(=O)N3CCC(N4CCCC4)CC3)cc2)nc1-c1cc2ccccc2s1	RPS6KA2 C-terminal kinase domain	binding	1 µM	95
Cc1c(NC(=O)c2cc(C(N)=O)nc3cc(F)ccc23)c(C(F)(F)F)nn1Cc1ccc(C#N)cc1	RPS6KA2 C-terminal kinase domain	cell-free assay	1 µM	86
F[C@@H]1CCN(c2nccc(-c3cnn4ncccc34)n2)C1	RPS6KA2 C-terminal kinase domain	binding	1 µM	91
COc1cnc(Nc2cccc(S(N)(=O)=O)c2)nc1N1CCN(c2ccccc2)CC1	RPS6KA2 C-terminal kinase domain	binding	1 µM	84
O=S(=O)(NC1CCC(c2cc(F)ccc2F)(S(=O)(=O)c2ccc(Cl)cc2)CC1)C(F)(F)F (stereo not shown)	RPS6KA2 C-terminal kinase domain	cell-free assay	1 µM	95
C[C@@H]1CCN(c2nccc(-c3cnn4ncccc34)n2)C1	RPS6KA2 N-terminal kinase domain	binding	1 µM	79
COCCOc1nc(-c2ccc(Cl)nc2)nc2c1CN(C(=O)c1ncn3ccccc13)CC2	RPS6KA2 C-terminal kinase domain	cell-free assay	0.1 µM	100
O=C(NCCCN1CCOCC1)c1ccc(Nc2nccc(-c3cc4ccccc4s3)n2)cc1	RPS6KA2 N-terminal kinase domain	binding	1 µM	100
Nc1cnc(N2CCc3cc(S(=O)(=O)Nc4c(F)cc(Cl)cc4F)cc(N4CCCC4=O)c32)nc1	RPS6KA2 N-terminal kinase domain	cell-free assay	1 µM	88
N[C@@H]1CCN(c2nccc(-c3cnn4ncccc34)n2)C1	RPS6KA2 N-terminal kinase domain	binding	1 µM	100
CNC(=O)[C@@H]1CC[C@@H](n2c(-c3ccc4cnccc4c3)nc3ccc(C(=O)NCc4cccc(C(N)=O)c4)cc32)C1	RPS6KA2 N-terminal kinase domain	binding	1 µM	100
CC(C)CC(=O)N1CCc2nc(-c3ccc(Br)cc3)nc(N(C)Cc3ccccc3)c2C1	RPS6KA2 C-terminal kinase domain	cell-free assay	0.1 µM	100
O=C(NCCCN1CCOCC1)c1ccc(Nc2ncc(Cl)c(-c3ccc(Cl)s3)n2)cc1	RPS6KA2 N-terminal kinase domain	binding	1 µM	100
COc1cnc(Nc2cccc(S(N)(=O)=O)c2)nc1N1CCN(c2ccccc2)C(=O)C1	RPS6KA2 N-terminal kinase domain	binding	1 µM	96
